We go through one compound from ChEMBL document CHEMBL4359878, “Discovery of 4-piperazinyl-2-aminopyrimidine derivatives as dual inhibitors of JAK2 and FLT3” (Eur J Med Chem, 2019).

Experiment [1] addresses Tyrosine-protein kinase JAK2 (Homo sapiens, UniProt O60674). Nature of the experiment: Inhibition of N-terminal His-tagged human JAK2 catalytic domain (826 to 1132 resiudes) expressed in baculovirus expression system at 100 nM using FAM-labeled peptide as substrate preincubated for 10 mins followed by substrate addition measured after 1 hr in presence of ATP by mobility shift assay relative to control. The method in brief:
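Single-concentration (100 nM) percent inhibition in the mobility-shift JAK2 assay. Enzyme was preincubated with compound for 10 min at room temperature in HEPES pH 7.5/Brij-35 buffer. FAM-peptide and ATP were then added and the reaction run for 1 h at 28 °C before EDTA stop. Inhibition = (max−conversion)/(max−min)×100. Each compound was tested at least twice and the values averaged.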

Experiment [2] relates to HEL. In words: Antiproliferative activity against human HEL cells assessed as growth inhibition after 72 hrs by CCK-8 assay. The format is functional. In a few lines:
(§1)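 CCK-8 viability readout. Cells were cultured in RPMI 1640 with 10% FBS and 1% penicillin/streptomycin and seeded at 3000 (HEL), 5000 (MV4-11) or 3000 (HL60) cells/well. Increasing compound concentrations were applied for 72 h, then CCK-8 was added for a further 3 h and absorbance read at 450 nm. Inhibition = (1−A_sample/A_control)×100, normalized to DMSO controls. Value is the mean of three independent measurements, obtained by curve fitting.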
A general note: Tetrazolium assays rely on reduction of a dye to a coloured formazan, in cell work by metabolically active cells.

Another experiment relates to MV4-11. Nature of the experiment: Antiproliferative activity against human MV4-11 cells assessed as growth inhibition after 72 hrs by CCK-8 assay. The class given is functional. The note with it: MV4-11, 72 h. The method in brief: as §1
The test system of the next experiment is HL-60. In words: Antiproliferative activity against human HL60 cells assessed as growth inhibition after 72 hrs by CCK-8 assay. The class given is functional. The note with it: HL-60, 72 h. The method in brief: as §1
In experiment [3] the test system is HEL. In words: Induction of cell cycle arrest in human HEL cells assessed as accumulation at G1 phase at 0.33 uM after 72 hrs by propidium iodide-staining based flow cytometry (reference value: 43.12%). The format is functional. The method in brief: (§2)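 Subconfluent HEL cells were treated for 72 h at 0.33, 1.0, 3.0 or 9.0 μM, with untreated cells as control. Cultures were pulsed with 10 μM BrdU for 30 min at 37 °C before harvest, then PBS-washed, fixed in 70% ethanol and denatured in 2 M HCl. After neutralization, cells were stained with fluorescein anti-BrdU antibody and propidium iodide. DNA content was measured by flow cytometry with 488 nm excitation.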
A general note: In flow cytometry, cells or beads pass a laser one at a time.

The subject of experiment [4] is HEL. Nature of the experiment: Induction of cell cycle arrest in human HEL cells assessed as accumulation at G1 phase at 1 uM after 72 hrs by propidium iodide-staining based flow cytometry (reference value: 43.12%). The format is functional. The method in brief: as §2
Experiment [5] deals with HEL. In words: Induction of cell cycle arrest in human HEL cells assessed as accumulation at S phase at 9 uM after 72 hrs by propidium iodide-staining based flow cytometry (reference value: 41.47%). The class given is functional. The method in brief: as §2
For experiment [6], the system named is HEL. In words: Induction of cell cycle arrest in human HEL cells assessed as accumulation of cells at G1/S phase after 72 hrs by propidium iodide-staining based flow cytometry. The format is functional. In a few lines:
as §2

Experiment [7] concerns HEL. In words: Induction of apoptosis in human HEL cells after 72 hrs by FITC-annexin V/propidium iodide-double staining based flow cytometry. The class given is functional, cell-based.
Experiment [8] has as its system HEL. Nature of the experiment: Induction of apoptosis in human HEL cells assessed as early apoptotic cells at 0.33 uM after 72 hrs by FITC-annexin V/propidium iodide-double staining based flow cytometry (reference value: 2.23%). The format is functional.
In experiment [9] the test system is HEL. In words: Induction of apoptosis in human HEL cells assessed as early apoptotic cells at 1 uM after 72 hrs by FITC-annexin V/propidium iodide-double staining based flow cytometry (reference value: 2.23%). The format is functional.
Experiment [10] relates to HEL. Nature of the experiment: Induction of apoptosis in human HEL cells assessed as viable cells at 3 uM after 72 hrs by FITC-annexin V/propidium iodide-double staining based flow cytometry (reference value: 93.77%). The format is functional. To be noted: read-out: Activity.
The subject of experiment [11] is HEL. Nature of the experiment: Induction of apoptosis in human HEL cells assessed as early apoptotic cells at 3 uM after 72 hrs by FITC-annexin V/propidium iodide-double staining based flow cytometry (reference value: 2.23%). The format is functional.
Experiment [12] relates to HEL. In words: Induction of apoptosis in human HEL cells assessed as late apoptotic cells at 3 uM after 72 hrs by FITC-annexin V/propidium iodide-double staining based flow cytometry (reference value: 1.63%). The class given is functional.
For experiment [13], the system named is HEL. In words: Induction of apoptosis in human HEL cells assessed as necrotic cells at 3 uM after 72 hrs by FITC-annexin V/propidium iodide-double staining based flow cytometry (reference value: 2.40%). The class given is functional.
Experiment [14] addresses T1, Receptor-type tyrosine-protein kinase FLT3 (Homo sapiens, UniProt P36888).
T1 sequence (P36888 whole entry): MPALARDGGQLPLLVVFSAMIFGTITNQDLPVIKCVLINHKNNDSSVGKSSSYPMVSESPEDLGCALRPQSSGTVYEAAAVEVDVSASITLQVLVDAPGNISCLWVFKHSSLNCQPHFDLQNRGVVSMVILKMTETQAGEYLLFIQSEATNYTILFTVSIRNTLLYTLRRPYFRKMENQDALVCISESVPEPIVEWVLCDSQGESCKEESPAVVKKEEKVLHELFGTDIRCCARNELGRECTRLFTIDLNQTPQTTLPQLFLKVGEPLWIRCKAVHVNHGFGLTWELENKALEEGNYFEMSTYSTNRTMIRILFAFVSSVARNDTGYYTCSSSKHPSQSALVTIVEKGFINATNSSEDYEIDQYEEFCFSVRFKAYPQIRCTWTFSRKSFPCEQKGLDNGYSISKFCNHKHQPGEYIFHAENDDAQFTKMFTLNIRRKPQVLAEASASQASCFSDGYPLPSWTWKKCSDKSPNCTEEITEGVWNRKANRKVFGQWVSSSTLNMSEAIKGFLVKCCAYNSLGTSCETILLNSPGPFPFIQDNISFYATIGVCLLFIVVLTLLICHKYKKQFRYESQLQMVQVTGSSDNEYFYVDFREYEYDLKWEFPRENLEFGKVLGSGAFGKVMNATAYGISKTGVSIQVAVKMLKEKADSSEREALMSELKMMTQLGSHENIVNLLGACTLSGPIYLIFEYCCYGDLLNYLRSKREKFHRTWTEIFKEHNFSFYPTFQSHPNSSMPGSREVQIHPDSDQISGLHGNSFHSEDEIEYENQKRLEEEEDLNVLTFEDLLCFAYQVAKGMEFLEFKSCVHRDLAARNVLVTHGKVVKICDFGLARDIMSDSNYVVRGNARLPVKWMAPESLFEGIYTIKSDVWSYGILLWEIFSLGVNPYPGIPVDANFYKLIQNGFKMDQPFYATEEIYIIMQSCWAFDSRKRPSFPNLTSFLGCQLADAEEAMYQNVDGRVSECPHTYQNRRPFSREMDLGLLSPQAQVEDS
Nature of the experiment: Inhibition of N-terminal GST-tagged human FLT3 cytoplasmic domain (564 to 993 residues) expressed in baculovirus expression system musing FAM-labeled peptide as substrate preincubated for 10 mins followed by substrate addition measured after 1 hr in presence of ATP by mobility shift assay. The method in brief:
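Caliper mobility-shift assay with recombinant kinase in 50 mM HEPES pH 7.5, 0.0015% Brij-35. Compound was diluted from DMSO and preincubated with enzyme for 10 min at room temperature. FAM-labeled peptide plus ATP was then added and the reaction run for 1 h at 28 °C. It was stopped with an EDTA (50 mM) buffer. Conversion gave percent inhibition relative to max/min controls, and IC50 came from a four-parameter Hill fit. Duplicate wells were used.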

pIC50: −log10 of the molar value.

Tyrosine-protein kinase JAK2, sequence (O60674 whole entry, the tested form may be a part): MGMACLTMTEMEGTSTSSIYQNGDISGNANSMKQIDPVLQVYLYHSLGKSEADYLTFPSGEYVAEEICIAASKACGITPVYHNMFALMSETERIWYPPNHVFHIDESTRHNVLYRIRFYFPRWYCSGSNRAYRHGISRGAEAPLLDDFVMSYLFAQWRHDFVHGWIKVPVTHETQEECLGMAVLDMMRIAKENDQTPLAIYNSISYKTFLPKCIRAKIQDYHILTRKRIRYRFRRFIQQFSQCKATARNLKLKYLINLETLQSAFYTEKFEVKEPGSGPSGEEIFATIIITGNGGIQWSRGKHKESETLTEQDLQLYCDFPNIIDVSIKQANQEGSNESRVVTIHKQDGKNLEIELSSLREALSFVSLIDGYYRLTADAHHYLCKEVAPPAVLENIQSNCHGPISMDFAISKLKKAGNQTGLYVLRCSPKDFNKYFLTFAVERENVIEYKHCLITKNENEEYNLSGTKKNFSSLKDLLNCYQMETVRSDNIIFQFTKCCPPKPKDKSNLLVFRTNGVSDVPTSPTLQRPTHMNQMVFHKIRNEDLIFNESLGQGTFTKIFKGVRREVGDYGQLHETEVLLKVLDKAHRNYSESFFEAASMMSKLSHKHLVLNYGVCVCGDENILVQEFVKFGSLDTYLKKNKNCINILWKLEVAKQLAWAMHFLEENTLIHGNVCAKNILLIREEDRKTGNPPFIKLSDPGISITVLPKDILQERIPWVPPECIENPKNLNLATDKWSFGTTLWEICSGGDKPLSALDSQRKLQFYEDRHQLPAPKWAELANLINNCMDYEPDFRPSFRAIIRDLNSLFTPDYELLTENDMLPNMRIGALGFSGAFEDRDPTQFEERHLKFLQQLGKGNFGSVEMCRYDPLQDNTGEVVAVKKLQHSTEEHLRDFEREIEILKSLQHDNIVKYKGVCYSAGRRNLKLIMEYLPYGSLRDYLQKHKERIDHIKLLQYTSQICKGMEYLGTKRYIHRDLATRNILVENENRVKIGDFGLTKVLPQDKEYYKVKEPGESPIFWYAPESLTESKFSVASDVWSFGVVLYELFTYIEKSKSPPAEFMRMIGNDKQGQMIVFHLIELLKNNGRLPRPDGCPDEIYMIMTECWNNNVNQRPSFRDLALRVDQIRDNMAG

As a reminder, the inhibition is the drop in the measured response relative to a control, in per cent. What is called GI50 is the concentration at which growth is held to half of that of the control. The pIC50 is the IC50 on a negative log10 scale, so that one unit is a factor of ten. On to `CC(=O)c1ccc(NC(=O)N2CCN(c3ccnc(Nc4ccc(N5CCOCC5)cc4)n3)CC2)cc1`, for which the inhibition in experiment [1] is 86.7%. For the same compound, the GI50 was 4.3 µM in the experiment with HEL [2], 11 µM in the experiment on MV4-11 and 16.5 µM in the experiment with HL-60. Also, the Activity with HEL [3] was 54.07%; with HEL [4], 61.44%; with HEL [5], 19.26%; in the experiment on HEL [6] it was “Dose-dependent effect”; with HEL [7], “Dose-dependent effect”; in the experiment with HEL [8], 4.07%. The Activity is given as 16.97% in the experiment on HEL [9], 31.87% in the experiment with HEL [11], 33.6% in the experiment with HEL [12] and 7% in the experiment with HEL [13]. Besides, in the experiment on HEL [10], the viability at 3 µM was determined as 22.6%. Further, in experiment [14], the negative logarithm of the IC50 (pIC50) is 7.52.
